# Screening results (PubChem)
# Hits are enriched below; roughly 1.7% of the tested compounds scored in any of these assays.
# CAL PDZ FP-1 = untagged CAL PDZ binding inhibitors, primary screen, biochemical, fluorescence polarization, HTS. Golgi-associated PDZ and coiled-coil motif-containing protein (Homo sapiens), Q9HD26. purified CAL PDZ, TMR-peptide fluorescence polarization, 1 h. inhibition, % at 24.9 µM. hit rate 0.92% among 300,000;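 active = mean inhibition of at least 30% with at least half of replicates also reaching 30%; inconclusive = no clear call, values can overlap the other calls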;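 note: 0% = DMSO neutral control and 100% = excess unlabeled competitor peptide PRC23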
# AI-2 QS modul = Vibrio harveyi AI-2 quorum sensing modulators, primary screen, JMH597 strain, luminescence/OD600 ratio; Vibrio harveyi JMH597 AI-2 luminescence/OD600 ratio, 9 h; stronger effect = lower value; strain lacks LuxN and CqsS sensors; 0 = neutral-control median; activity change, % at 7.5 µM; hit rate 0.4% among 300,000; AID 2094, 2009; in the data active = activity change below about -75%, passing the limit was not always enough; inconclusive = no clear call, values can overlap the other calls;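 note: luminescence divided by OD600 gain over 9 h not by final OD600 alone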
# ARNT-TACC3 inh = disruptors of ARNT/TACC3 protein interaction, primary screen, biochemical, AlphaScreen, single concentration; AlphaScreen His-ARNT PAS-B/GST-TACC3 binding, luminescence; TACC3 fragment carries E629A point mutation; inhibition, % at 9.99 µM; hit rate 0.66% among 390,000; AID 623870, 2012;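 active = mean inhibition of replicates at least 50% and at least half of replicates each reaching 50%; inconclusive = half or more replicates reach 50% but mean below 50%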;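 note: 0% = complete ARNT plus TACC3 wells and 100% = ARNT alone without TACC3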
# Rce1 inh = yeast Rce1p protease inhibitors, primary screen, biochemical, fluorescence, cell-free homogeneous; hit rate 0.27% among 290,000; CAAX prenyl protease 2 (Saccharomyces cerevisiae (strain ATCC 204508 / S288c)), Q03530; calls only; yeast membranes, quenched prenylated peptide cleavage fluorescence;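 active = fall in fluorescence gain of 50% or more versus controls, with final raw signal at or below 3038400; inconclusive = same 50% fall but final raw signal above 3038400; inactive = fall in fluorescence gain under 50%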;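 note: plate controls were neutral control wells for no effect and wells lacking membranes for full effect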
# Target sequence (Q03530 whole entry, looked up): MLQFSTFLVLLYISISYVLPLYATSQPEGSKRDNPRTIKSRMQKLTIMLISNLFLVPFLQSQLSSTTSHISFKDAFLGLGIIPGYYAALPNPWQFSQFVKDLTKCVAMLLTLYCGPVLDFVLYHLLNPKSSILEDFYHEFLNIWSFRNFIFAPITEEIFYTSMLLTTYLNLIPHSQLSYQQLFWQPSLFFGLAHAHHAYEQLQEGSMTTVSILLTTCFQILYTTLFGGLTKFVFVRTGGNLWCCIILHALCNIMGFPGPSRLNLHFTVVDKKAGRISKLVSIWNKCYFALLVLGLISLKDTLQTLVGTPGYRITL
# CAL PDZ FP-2 = CAL PDZ peptide-binding inhibitors, primary screen, biochemical, fluorescence polarization, Cer-tagged CAL PDZ, HTS | purified CAL PDZ, TMR-peptide fluorescence polarization, 1 h | inhibition, % at 20 µM | hit rate 0.02% among 330,000 | AID 504414, 2011;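 active = highest replicate inhibition of at least 40%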;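 note: plate controls were DMSO neutral control wells for no effect and unlabeled competitor peptide control wells for full effect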
#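 material = purified tagged CAL PDZ domain construct (CerCALP) | compound dosing = 20 µM, one dose | times = 1 h at RT | measured by = fluorescence polarization from S- and P-plane intensities, G-factor corrected | read-out = inhibition from polarization loss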
# * hit, by the source's call; i = inactive; ? = inconclusive; . = no result given; + = active, no number; ! = not active in a repeat.
SMILES,CAL PDZ FP-1,AI-2 QS modul,ARNT-TACC3 inh,Rce1 inh,CAL PDZ FP-2
COc1ccc(C2CC(c3ccccc3OC(C)=O)=NN2C(C)=O)cc1 (centres undefined),91*,.,-3,i,-1
Cc1ccc(C(=O)c2ccc([N+](=O)[O-])cc2)cc1,-1,13,-3,i,-3
Clc1ccc(OCc2nc(-c3ccncc3)no2)c(Cl)c1,-4,10,-17,i,-3
Cn1c(CSc2ncccn2)nnc1SCC(=O)N1CCCCC1,-3,36,-6,i,.
CC(=NNC(=S)Nc1ccccc1Cl)c1ccccn1,-1,.,87*,.,-2
Cc1ccc(S(=O)(=O)N(C)C[C@@H]2Oc3ccc(NC(=O)Cn4cnnn4)cc3C(=O)N([C@@H](C)CO)C[C@H]2C)cc1,0,.,+!,.,-1
O=C(c1ccc(F)cc1F)N1CCN(S(=O)(=O)c2ccc3c(c2)OCCO3)CC1,31*,.,-2,.,-1
O=C(CCc1ccccc1O)N/N=C/c1ccc(Sc2cccc3cccnc23)o1,-4,32,66*,i,-2
O=C(O)c1ccc(Cl)c(S(=O)(=O)N2CCCC2)c1,3,19,-4,i,0
CC(=O)Nc1ccccc1NC(=O)C/C(C)=N/NC(=O)c1ccccn1,-2,-1,.,i,-2
CC1CCCC(NC(=O)C2CCN(S(=O)(=O)c3cnc[nH]3)CC2)C1C (centres undefined),64*,20,1,i,-1
CSc1nc2sc3c(c2c(=O)n1C)CCCC3,-1,15,0,i,-2
Cc1cc(N2CCN(c3ccccc3)CC2)nc2ccccc12,62*,22,-2,i,.
Nc1nonc1-n1nnc(C(=O)N/N=C/c2ccoc2)c1CSc1ccccc1,2,29,17,+,-2
COc1ccc(NC(=O)C2Cc3cccc(OC)c3O/C2=N\O)cc1 (centres undefined),1,-54,-6,i,-2
CNC(=O)COC(=O)c1cc(-c2ccco2)nc2ccccc12,47*,15,2,i,-1
Cc1cccc(C(=O)N/N=C/c2ccoc2)c1,-1,11,.,i,-2
CCOc1cc(CNCCO)cc(Br)c1OCc1ccc(Cl)cc1Cl,-3,9,0,i,1
CCOC(=O)c1sc(NC(=O)CC)nc1C,4,9,.,i,-1
O=S1(=O)CC=C(CSC(=S)NC2CCS(=O)(=O)C2)C1 (centres undefined),17,-83*,-1,i,-1
O=C(Cn1cc(COc2ccc(Br)cc2)nn1)c1ccc(O)cc1,-8,.,-6,.,-1
O=C(CCc1c[nH]c2ccccc12)NCCc1ccc(Cl)cc1,36*,16,2,i,-1
CCCCN(C)CCNC(=O)c1cc2c(-c3cccc(OC)c3)nn(C)c2s1,1,10,3,+,-6
O=C(OCC(=O)N1CCCc2ccccc21)c1cc(S(=O)(=O)N2CCOCC2)ccc1O,65*,.,.,.,0
C=CCOc1ccc(C(=O)/C=C2/C(=O)Nc3ccccc32)cc1,-6,11,-6,i,1
SMILES,CAL PDZ FP-1,AI-2 QS modul,ARNT-TACC3 inh,Rce1 inh,CAL PDZ FP-2
Clc1ccc(CN2CCc3c([nH]c4ccccc34)C2)cc1Cl,-2,11,-4,+,0
C/C(CC(=O)Nc1ccccc1Br)=N\NC(=O)C(=O)N1CCCC1,108*,16,6,.,0
Cc1ccnc2nc(C(=O)NCc3ccccc3)nn12,197*,33,-6,i,8
c1ccc2c(-c3cn4ccccc4n3)c[nH]c2c1,.,4,.,+,.
CCOc1nc2ccccc2cc1C=O,8,32,-1,.,-1
C[C@@H]1CN([C@H](C)CO)C(=O)c2cc(NS(=O)(=O)c3ccccc3)ccc2O[C@@H](C)CCCCO[C@H]1CN(C)Cc1ccccc1,.,.,-10,.,.
Cc1oc(C(C)(C)C)cc1C(=O)NCC(=O)NCC(=O)O,1,17,-23,i,-3
CCCNC(=O)CSc1nc(COc2ccccc2)nc2ccccc12,-1,20,1,i,-2
C[C@H]1CNC(=O)C(=O)N1C[C@H](Cc1ccc(O)cc1)NC(=O)CC12CC3CC(CC(C3)C1)C2,0,14,.,i,0
Cn1c(=O)c(C(=O)CCl)c(N)n(Cc2ccccc2)c1=O,4,15,-1,i,0
Cc1c(N=NC2=C(O)CCCC2=O)c(=O)n(-c2ccccc2)n1C,-2,8,63*,i,0
Cc1sc2nc(N)sc2c1C,-3,.,8,.,.
O=C(CSc1nnc(CNC(=O)c2ccco2)o1)Nc1nc2ccccc2s1,5,15,2,i,0
CCOC(=O)c1cc([N+](=O)[O-])sc1NC(=O)CC,1,1,1,i,0
CC(=O)c1sc2nc(-c3cccs3)cc(C(F)(F)F)c2c1N,1,19,2,i,1
CN(C)S(=O)(=O)c1ccc(C(=O)NC2CCCc3ccccc32)cc1 (centres undefined),71*,21,-1,i,-2
COc1ccc(Cl)cc1N(CC(=O)N1CCC(C)CC1)S(C)(=O)=O,2,8,-5,i,-1
Cc1ccc(C)c(NC(=O)c2cnccn2)c1,2,22,7,i,-1
C/C(CC(=O)Nc1ccccc1C)=N\NC(=O)Cc1csc(N)n1,44*,21,-6,i,-1
COc1cccc(-n2c(=O)c3ccccc3n(CC(=O)NCC3CCCO3)c2=O)c1 (centres undefined),-9,18,-8,i,0
CCCCn1c(N)c(N(CCC(C)C)C(=O)CSc2nncn2-c2ccccc2)c(=O)[nH]c1=O,48*,.,.,.,-1
CCOC(=O)c1nc2cc3n(c(C)c-2c1C)C(C)C(CC)=C3C (centres undefined),-5,12,-7,+,-2
CSc1nccc(-c2nn(-c3ccc(C)cc3)ccc2=O)n1,-7,46,58*,i,-2
N#Cc1nc(-c2ccccc2Cl)oc1NCc1ccco1,-2,-80*,-1,i,-3
c1cnn(Cc2cnc(N3CCOCC3)s2)c1,61*,9,2,+,-1
